Results as given in PMC4912417 (Nature chemical biology, 2016).

System: larval zebrafish
Test: Battery of 10 behavioral assays in larval zebrafish
Type: in vivo, zebrafish (Danio rerio)
Settings: for Haloperidol-like phenotype (zebrafish motor activity heat maps): Fig. 3b, three wells per drug
Method in brief: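 7 d.p.f. Ekkwill larvae, 8–10 per well in E3, held 1 h at 25 °C, then given compound (<1% DMSO; DMSO-treated control wells) for 1 h at room temperature. Ten-assay battery of red/blue/violet light and 60/70 dB sound, IR-lit video; MI by frame differencing over 10,500 time points. Seven 2-fold concentrations, 12 wells each, triplicate days; magnitude = 5th-percentile-subtracted MI averaged over time.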

SMILES	Haloperidol-like phenotype (zebrafish motor activity heat maps)	other results
O=C(CCCN1CCC(O)(c2ccc(Br)cc2)CC1)c1ccc(F)cc1 [BROMPERIDOL]	cause haloperidol-like phenotypes	
O=C(CCCN1CC=C(n2c(=O)[nH]c3ccccc32)CC1)c1ccc(F)cc1 [DROPERIDOL]	cause haloperidol-like phenotypes	
O=C(CCCN1CCC(O)(c2ccc(Cl)cc2)CC1)c1ccc(F)cc1 [Haloperidol]		MI magnitude (5 μM, 48 wells vs DMSO): increased MI magnitude at many points in the time series; Shape and average magnitude of the behavioral profile (lower concentrations (2.5–10 μM)): changed the shape of the behavioral profile without reducing its average magnitude; Motor activity (very high concentrations (20–80 μM)): reduced motor activity
CN1c2ccccc2C(NCCCCCCC(=O)O)c2ccc(Cl)cc2S1(=O)=O (stereo not drawn) [Tianeptine]		Effect on behavioral profile (phenotypic distance from control animals) (reference set, seven concentrations): failed to show an effect
c1ccc2c(c1)Nc1ccccc1S2 [phenothiazine]	cause haloperidol-like phenotypes	
CN1CCN(CCCN2c3ccccc3Sc3ccc(Cl)cc32)CC1 [prochlorperazine]	cause haloperidol-like phenotypes	
CSc1ccc2c(c1)N(CCC1CCCCN1C)c1ccccc1S2 (stereo not drawn) [thioridazine]	cause haloperidol-like phenotypes	
